In publication PMC7686114 (Bioorganic chemistry, 2020):

Legend:
[1] = test system: intracellular cGMP levels in HEK293 cells; experiment: Luciferase cGMP biosensor assay; assay type: cell-based, human; conditions: for intracellular cGMP levels (luminescence), concentration dependence: pretreated with sodium nitroprusside
Outline: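 HEK293 cells stably expressing a GloSensor cGMP-40F construct (human PDE5A GAF-A fused to firefly luciferase) were G418-selected. Cells were seeded at 6×10⁴/well and attached overnight in DMEM + 10% FBS at 37°C, 5% CO2. They were preincubated at room temperature in CO2-independent medium with 10% FBS and 5 mmol/L luciferin. 50 μM sodium nitroprusside was added together with test compound, and luminescence was read every minute for 1 h.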

human recombinant PDE5 = human recombinant PDE5 (Homo sapiens, UniProt O76074); experiment: PDE5 inhibition, IMAP fluorescence polarization assay; assay type: biochemical; conditions: for inhibition at 50 µM: read-out: PDE5 % inh at 50 (μM); for fold reduction in PDE5 inhibitory potency compared to compound 7: vs compound 7 (4-COOH, 4-chlorophenyl); for PDE5 inhibitory activity (in words): SAR statement vs parent compound
COX-2 = biological target: T1, COX-2 (Ovis aries, UniProt P79208); experiment: COX-2 colorimetric assay; assay type: biochemical, ovine
T1 sequence (P79208 17-603): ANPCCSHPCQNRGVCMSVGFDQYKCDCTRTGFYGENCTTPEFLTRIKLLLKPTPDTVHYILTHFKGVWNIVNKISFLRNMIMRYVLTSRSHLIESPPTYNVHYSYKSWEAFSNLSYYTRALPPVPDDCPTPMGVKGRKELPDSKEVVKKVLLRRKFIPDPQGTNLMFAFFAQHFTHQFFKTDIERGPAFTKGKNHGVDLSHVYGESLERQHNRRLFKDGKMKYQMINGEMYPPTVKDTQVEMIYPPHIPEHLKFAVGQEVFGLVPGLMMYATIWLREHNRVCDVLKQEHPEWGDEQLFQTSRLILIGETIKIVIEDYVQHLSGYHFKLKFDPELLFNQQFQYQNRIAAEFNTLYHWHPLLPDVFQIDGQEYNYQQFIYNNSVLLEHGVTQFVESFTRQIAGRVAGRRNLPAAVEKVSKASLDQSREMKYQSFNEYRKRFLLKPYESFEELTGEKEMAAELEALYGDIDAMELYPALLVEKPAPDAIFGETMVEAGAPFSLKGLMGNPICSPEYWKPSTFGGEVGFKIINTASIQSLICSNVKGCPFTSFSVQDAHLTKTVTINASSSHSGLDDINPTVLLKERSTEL
Outline: (§1)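 Ovine COX-1 or COX-2 was diluted with hemin in 0.1 M Tris-HCl, pH 8. Test compound or vehicle was preincubated with enzyme for 5 min at 25°C. Colorimetric substrate was added, then arachidonic acid, and the reaction ran 5 min more at 25°C. Activity was read as substrate absorbance at 590 nm.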

COX-1 = biological target: T2, COX-1 (Ovis aries, UniProt P05979); experiment: COX-1 colorimetric assay; assay type: biochemical, ovine; conditions: screening concentration 100 μM
T2 sequence (P05979 25-600): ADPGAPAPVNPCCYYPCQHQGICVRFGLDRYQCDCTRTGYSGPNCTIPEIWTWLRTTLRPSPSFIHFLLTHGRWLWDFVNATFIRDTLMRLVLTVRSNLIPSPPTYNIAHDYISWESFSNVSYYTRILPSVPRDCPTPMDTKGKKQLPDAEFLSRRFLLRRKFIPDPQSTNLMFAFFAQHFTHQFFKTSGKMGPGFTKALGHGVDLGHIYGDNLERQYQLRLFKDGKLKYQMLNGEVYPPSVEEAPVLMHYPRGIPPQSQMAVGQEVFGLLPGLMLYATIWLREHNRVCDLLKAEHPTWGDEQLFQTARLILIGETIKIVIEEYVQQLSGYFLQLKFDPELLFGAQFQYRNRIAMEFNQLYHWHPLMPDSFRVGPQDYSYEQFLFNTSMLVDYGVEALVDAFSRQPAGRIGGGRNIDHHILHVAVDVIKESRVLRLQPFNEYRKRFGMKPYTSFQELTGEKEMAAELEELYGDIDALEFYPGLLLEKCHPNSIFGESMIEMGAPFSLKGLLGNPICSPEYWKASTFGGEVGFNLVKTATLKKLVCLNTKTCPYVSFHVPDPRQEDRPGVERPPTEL
Outline: as §1

Row | SMILES | IC50 (human recombinant PDE5) [µM] | inhibition at 50 µM (human recombinant PDE5) [%] | other results
1 | CN1CC(=O)N2[C@H](c3ccc4c(c3)OCO4)c3[nH]c4ccccc4c3C[C@@H]2C1=O [Tadalafil, tadalafil, reference compound] | – | – | intracellular cGMP levels (luminescence), concentration dependence [1]: concentration-dependent increase
2 | CC(C)(C)C1=NN(c2ccc(S(=O)(=O)O)cc2)C(c2ccc(Cl)cc2)C1 (stereo not drawn) [Compound 32, 4-(3-tert-Butyl-5-(4-chlorophenyl)-4,5-dihydro-1H-pyrazol-1-yl)benzenesulfonic acid] | 8.7 | 85 | fold reduction in PDE5 inhibitory potency compared to compound 7 (human recombinant PDE5): about 2 fold; IC50 (COX-2): 85 µM
3 | COc1ccc(C2CC(C(C)(C)C)=NN2c2ccc(C(=O)O)cc2)c(OC)c1 (stereo not drawn) [Compound 16, 4-(3-tert-Butyl-5-(2,4-dimethoxyphenyl)-4,5-dihydro-1H-pyrazol-1-yl)benzoic acid] | – | 85.8 | –
4 | CCOC(=O)c1ccc(N2N=C(C(C)(C)C)CC2c2cccc([N+](=O)[O-])c2)cc1 (stereo not drawn) [Compound 37, Ethyl 4-(3-tert-butyl-5-(3-nitrophenyl)-4,5-dihydro-1H-pyrazol-1-yl)benzoate] | – | 16 | PDE5 inhibitory activity (in words) (human recombinant PDE5): diminished the PDE5 inhibitory activity
5 | CCOc1ccccc1C1CC(C(C)(C)C)=NN1c1ccc(C(=O)O)cc1 (stereo not drawn) [Compound 18, 4-(3-(tert-Butyl)-5-(2-ethoxyphenyl)-4,5-dihydro-1H-pyrazol-1-yl)benzoic acid] | > 50 | 42.5 | –
6 | CC(C)(C)c1cc(-c2ccccc2)n(-c2ccc(C(=O)O)cc2)n1 [Compound 34, 4-(3-tert-Butyl-5-phenyl-1H-pyrazol-1-yl)benzoic acid] | 18.9 | 72 | reduction in PDE5 inhibitory activity of pyrazole vs pyrazoline (human recombinant PDE5; compounds 34 and 35 compared to compounds 1 and 4): 3–4 times
7 | COc1ccc(OC)c(C2CC(C(C)(C)C)=NN2c2ccc(C(=O)O)cc2)c1 (stereo not drawn) [Compound 17, 4-(3-tert-Butyl-5-(2,5-dimethoxyphenyl)-4,5-dihydro-1H-pyrazol-1-yl)benzoic acid] | > 50 | 47 | –
8 | CC(C)(C)C1=NN(c2ccc(S(=O)(=O)O)cc2)C(c2ccc(F)cc2)C1 (stereo not drawn) [Compound 31, 4-(3-tert-Butyl-5-(4-fluorophenyl)-4,5-dihydro-1H-pyrazol-1-yl) benzenesulfonic acid] | 9.3 | 80 | IC50 (COX-2): 80 µM
9 | CC(C)(C)C1=NN(c2ccc(S(N)(=O)=O)cc2)C(c2ccc(Cl)cc2)C1 (stereo not drawn) [Compound 33, 4-(3-tert-Butyl-5-(4-chlorophenyl)-4,5-dihydro-1H-pyrazol-1-yl)benzenesulfonamide] | 48.7 | 57.5 | fold reduction in PDE5 inhibitory potency compared to compound 7 (human recombinant PDE5): about 15 fold; IC50 (COX-2): 34 µM
10 | CC(C)(C)C1=NN(c2ccc(C(=O)O)cc2)C(c2ccco2)C1 (stereo not drawn) [Compound 27, 4-(3-tert-Butyl-5-(furan-2-yl)-4,5-dihydro-1H-pyrazol-1-yl)benzoic acid] | – | 23.6 | PDE5 inhibitory activity (in words) (human recombinant PDE5): detrimental to the activity
11 | CC(C)(C)C1=NN(c2ccccc2C(=O)O)C(c2ccc(Cl)cc2)C1 (stereo not drawn) [Compound 30, 2-(3-tert-Butyl-5-(4-chlorophenyl)-4,5-dihydro-1H-pyrazol-1-yl)benzoic acid] | – | 46 | PDE5 inhibitory activity (in words) (human recombinant PDE5): diminished the activity
12 | CC(C)(C)C1=NN(c2ccc(C(=O)O)cc2)C(c2ccc(-c3ccccc3)cc2)C1 (stereo not drawn) [Compound 25, 4-(5-([1,1’-Biphenyl]-4-yl)-3-(tert-butyl)-4,5-dihydro-1H-pyrazol-1-yl)benzoic acid] | 35.6 | 100 | –

The next lines start with results.

Row | IC50 (human recombinant PDE5) [µM] | inhibition at 50 µM (human recombinant PDE5) [%] | SMILES | other results
13 | 7.7 | 80 | CC(C)(C)C1=NN(c2ccc(C(=O)O)cc2)C(c2ccc(F)cc2)C1 (stereo not drawn) [Compound 4, 4-(3-tert-Butyl-5-(4-fluorophenyl)-4,5-dihydro-1H-pyrazol-1-yl)benzoic acid] | –
14 | 13.8 | 75 | CC(C)(C)C1=NN(c2ccc(C(=O)O)cc2)C(c2ccc(C#N)cc2)C1 (stereo not drawn) [Compound 23, 4-(3-tert-Butyl-5-(4-cyanophenyl)-4,5-dihydro-1H-pyrazol-1-yl)benzoic acid] | –
15 | – | 100 | CC(C)(C)C1=NN(c2ccc(C(=O)O)cc2)C(c2ccc(Cl)c(Cl)c2)C1 (stereo not drawn) [Compound 12, 4-(3-(tert-Butyl)-5-(3,4-dichlorophenyl)-4,5-dihydro-1H-pyrazol-1-yl)benzoic acid] | –
16 | 3.2 | 87.6 | CC(C)(C)C1=NN(c2ccc(C(=O)O)cc2)C(c2cccc([N+](=O)[O-])c2)C1 (stereo not drawn) [Compound 20, 4-(3-tert-Butyl-5-(3-nitrophenyl)-4,5-dihydro-1H-pyrazol-1-yl)benzoic acid] | –
17 | – | 95.3 | CCOc1ccc(C2CC(C(C)(C)C)=NN2c2ccc(C(=O)O)cc2)cc1 (stereo not drawn) [Compound 19, 4-(3-(tert-Butyl)-5-(4-ethoxyphenyl)-4,5-dihydro-1H-pyrazol-1-yl)benzoic acid] | relative potency/efficacy in increasing intracellular cGMP levels ([1]; comparison among tadalafil, celecoxib, 11 and 19): substantially higher efficacy; intracellular cGMP levels (luminescence), concentration dependence [1]: concentration-dependent increase
18 | – | 91.4 | CC(C)(C)C1=NN(c2ccc(C(=O)O)cc2)C(c2cccc(Br)c2)C1 (stereo not drawn) [Compound 9, 4-(5-(3-Bromophenyl)-3-(tert-butyl)-4,5-dihydro-1H-pyrazol-1-yl)benzoic acid] | –
19 | – | 95.7 | CC(C)(C)C1=NN(c2ccc(C(=O)O)cc2)C(c2cccc(Cl)c2)C1 (stereo not drawn) [Compound 6, 4-(3-(tert-Butyl)-5-(3-chlorophenyl)-4,5-dihydro-1H-pyrazol-1-yl)benzoic acid] | –
20 | 3.3 | 85 | CC(C)(C)C1=NN(c2ccc(C(=O)O)cc2)C(c2ccc(Cl)cc2)C1 (stereo not drawn) [Compound 7, 4-(3-tert-Butyl-5-(4-chlorophenyl)-4,5-dihydro-1H-pyrazol-1-yl)benzoic acid] | –
21 | – | 91 | CC(C)(C)C1=NN(c2ccc(C(=O)O)cc2)C(c2ccc([N+](=O)[O-])cc2)C1 (stereo not drawn) [Compound 21, 4-(3-tert-Butyl-5-(4-nitrophenyl)-4,5-dihydro-1H-pyrazol-1-yl)benzoic acid] | –
22 | – | 100 | CC(C)(C)C1=NN(c2ccc(C(=O)O)cc2)C(c2ccccc2Br)C1 (stereo not drawn) [Compound 8, 4-(5-(2-Bromophenyl)-3-(tert-butyl)-4,5-dihydro-1H-pyrazol-1-yl)benzoic acid] | –
23 | – | 93 | Cc1ccc(C2CC(C(C)(C)C)=NN2c2ccc(C(=O)O)cc2)cc1 (stereo not drawn) [Compound 22, 4-(3-tert-Butyl-5-p-tolyl-4,5-dihydro-1H-pyrazol-1-yl)benzoic acid] | COX1 inhibition at 100 μM (COX-1): no COX inhibition; fold improvement in PDE5 inhibitory activity compared to celecoxib (human recombinant PDE5; ratio of IC50 vs celecoxib): 4 fold; COX2 inhibition at 100 μM (COX-2; screening concentration 100 μM): no COX inhibition
